What was measured:
NOS1 = NOS1 (Rattus norvegicus, UniProt P29476); experiment: 14-C-L-arginine to 14-C-L-citrulline conversion by purified recombinant NOS1; assay type: biochemical
Summary of the method: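 Purified recombinant rat NOS1 or human NOS2 holoprotein at 5 nM. Incubated 60 min at 37°C with 2.9 μM 14C-L-arginine and 10 μM unlabeled L-arginine in 50 mM HEPES pH 7.5, with 10 μM FAD, 1 mM DTT, 100 μM tetrahydrobiopterin, 200 μM NADPH, and graded test compound, in near-dark. Stopped with HEPES pH 5.5/citrulline/EDTA. 14C-citrulline separated on Dowex 50W-X8, scintillation-counted; percent inhibition calculated.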

NOS2 = NOS2 (Homo sapiens, UniProt P35228); experiment: 14-C-L-arginine to 14-C-L-citrulline conversion by purified recombinant NOS2; assay type: biochemical
NOS3 = NOS3 (Bos taurus, UniProt P29473); experiment: 14-C-L-arginine to 14-C-L-citrulline conversion by purified recombinant NOS3; assay type: biochemical, bovine; settings: purified recombinant enzyme
Summary of the method: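 Purchased recombinant bovine NOS3, with NOS co-factors and 14C-L-arginine, with or without graded test compound, in near-dark conditions. 14C-L-citrulline formed was separated from 14C-L-arginine on a Dowex 50W-X8 cation-exchange column and counted by scintillation. Activity is given as percent inhibition.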

[1] = system: Raw 264.7 mouse macrophage cell line; experiment: NO production by interferon-gamma-activated macrophages; assay type: cell-based; settings: 0.5, 2.0 or 8.0 μM for 24 hours with 500 units/ml murine interferon gamma
Summary of the method: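 Raw 264.7 cells kept by serial passage in RPMI-1640 with 10% FBS. Activated 24 h with 500 units/ml murine interferon-gamma, with 0, 0.5, 2.0 or 8.0 μM test compound present throughout. Loaded with 10 μM DAF-FM for 30 min, washed, and fluorescence read at 495/515 nm. NO production given as percent of control; SEM from 6 separate experiments.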

NOS2 oxygenase domain = NOS2 oxygenase domain (Homo sapiens, UniProt P35228); experiment: CO binding to reduced NOS2 oxygenase domain heme; settings: NOS2 oxygenase domain reduced with dithionite
Chain of NOS2 oxygenase domain (P35228 1-504 limits assumed): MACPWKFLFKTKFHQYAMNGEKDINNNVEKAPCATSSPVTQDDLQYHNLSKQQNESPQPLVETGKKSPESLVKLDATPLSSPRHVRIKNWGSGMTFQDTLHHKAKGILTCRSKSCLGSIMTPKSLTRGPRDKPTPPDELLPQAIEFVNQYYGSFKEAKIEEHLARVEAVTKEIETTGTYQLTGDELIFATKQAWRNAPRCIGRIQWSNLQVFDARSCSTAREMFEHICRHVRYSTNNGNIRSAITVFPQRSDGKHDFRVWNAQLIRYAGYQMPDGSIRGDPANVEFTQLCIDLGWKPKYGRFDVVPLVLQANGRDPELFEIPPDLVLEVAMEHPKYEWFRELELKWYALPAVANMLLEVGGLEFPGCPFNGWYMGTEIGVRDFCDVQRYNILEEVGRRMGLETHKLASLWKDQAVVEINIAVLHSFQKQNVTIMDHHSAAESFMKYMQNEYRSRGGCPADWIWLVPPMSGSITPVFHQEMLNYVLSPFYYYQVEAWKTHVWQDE
Summary of the method: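 Purified recombinant NOS2 oxygenase domain (about 3 μM final) reduced with dithionite and exposed to CO, with or without test compound. UV/visible spectra recorded, monitoring the ferrous-heme–CO peak at 445 nm.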

[2] = purified recombinant enzyme, 60 min, 37°C
[3] = agent exposed to light for 60 minutes (with light)
[4] = agent not exposed to light (no light)

Row | Compound | Estimated ED50 NOS3 (NOS3) [µM] | Estimated ED50 NOS1 (NOS1; [2]) [µM] | Estimated ED50 NOS2 (NOS2; [2]) [µM] | Estimated ED50 NOS1 (NOS1; [3]) [µM] | Estimated ED50 NOS1 (NOS1; [4]) [µM] | Estimated ED50 NOS2 (NOS2; [3]) [µM] | Estimated ED50 NOS2 (NOS2; [4]) [µM] | NO production by cells [1] | Effect on CO-induced spectral changes (ferrous-CO adduct formation) (NOS2 oxygenase domain)
1 | C/C1=C2/[N-][C@H]([C@H](CC(N)=O)[C@@]2(C)CCC(=O)NC[C@@H](C)OP(=O)([O-])O[C@H]2[C@@H](O)[C@@H](n3cnc4cc(C)c(C)cc43)O[C@@H]2CO)[C@]2(C)N=C(/C(C)=C3N=C(/C=C4N=C1[C@@H](CCC(N)=O)C\4(C)C)[C@@H](CCC(N)=O)[C@]\3(C)CC(N)=O)[C@@H](CCC(N)=O)[C@]2(C)CC(N)=O.[CH2-][C@H]1O[C@@H](n2cnc3c(N)ncnc32)[C@H](O)[C@@H]1O.[Co] [Adenosylcobalamin] |  |  |  | 6.4 | 498.0 | 60.0 | 2148.0 |  | 
2 | C/C1=C2/[N-][C@H]([C@H](CC(N)=O)[C@@]2(C)CCC(=O)NC[C@H](C)OP(=O)([O-])O[C@H]2[C@@H](O)[C@@H](n3cnc4cc(C)c(C)cc43)O[C@@H]2CO)[C@]2(C)N=C(/C(C)=C3N=C(/C=C4N=C1[C@@H](CCC(N)=O)C\4(C)C)[C@@H](CCC(N)=O)[C@]\3(C)CC(N)=O)[C@@H](CCC(N)=O)[C@]2(C)CC(N)=O.[CH3-].[Co+3] [Methylcobalamin] |  |  |  | 5.9 | 576.0 | 63.0 | 231.0 |  | 
3 | C/C1=C2/[N-][C@H]([C@H](CC(N)=O)[C@@]2(C)CCC(=O)NC[C@@H](C)OP(=O)([O-])O[C@H]2[C@@H](O)[C@@H](n3cnc4cc(C)c(C)cc43)O[C@@H]2CO)[C@]2(C)N=C(/C(C)=C3N=C(/C=C4N=C1[C@@H](CCC(N)=O)C\4(C)C)[C@@H](CCC(N)=O)[C@]\3(C)CC(N)=O)[C@@H](CCC(N)=O)[C@]2(C)CC(N)=O.[Co+3].[OH-] [Hydroxocobalamin] | 9.1 | 5.7 | 21.1 |  |  |  |  |  | 
4 | C/C1=C2/[N-]C([C@H](CC(N)=O)[C@@]2(C)CCC(=O)NCC(C)O)[C@]2(C)N=C(/C(C)=C3N=C(/C=C4N=C1[C@@H](CCC(N)=O)C\4(C)C)[C@@H](CCC(N)=O)[C@]\3(C)CC(N)=O)[C@@H](CCC(N)=O)[C@]2(C)CC(N)=O.[C-]#N.[C-]#N.[Co] (stereo partly drawn) [Dicyanocobinamide] | 0.33 | 0.23 | 2.29 |  |  |  |  | dose-dependent inhibition | markedly diminished
5 | CC1(C)N([O])C(c2ccc(C(=O)[O-])cc2)=[N+]([O-])C1(C)C.[K+] [Carboxy-PTIO, 2-(4-Carboxyphenyl)-4,4,5,5-tetramethylimidazoline-1-oxyl-3-oxide (potassium salt)] |  | 1360.0 | 1359.0 |  |  |  |  |  | 

Now from value to compound, other results behind:

Row | Estimated ED50 NOS3 (NOS3) [µM] | Compound | Estimated ED50 NOS1 (NOS1; [2]) [µM] | Estimated ED50 NOS2 (NOS2; [2]) [µM] | Estimated ED50 NOS1 (NOS1; [3]) [µM] | Estimated ED50 NOS1 (NOS1; [4]) [µM] | Estimated ED50 NOS2 (NOS2; [3]) [µM] | Estimated ED50 NOS2 (NOS2; [4]) [µM] | NO production by cells [1] | Effect on CO-induced spectral changes (ferrous-CO adduct formation) (NOS2 oxygenase domain)
6 | 41.0 | C/C1=C2N=C(/C=C3N=C(/C(C)=C4\[N-]C(C(CC(N)=O)C4(C)CCC(=O)NCC(C)OP(=O)([O-])OC4C(CO)OC(n5cnc6cc(C)c(C)cc65)C4O)C4(C)N=C1C(CCC(N)=O)C4(C)CC(N)=O)C(CCC(N)=O)C\3(C)C)C(CCC(N)=O)C/2(C)CC(N)=O.NC(CCC(=O)NC(C[S-])C(=O)NCC(=O)O)C(=O)O.[Co+3] (stereo not drawn) [Glutathionylcobalamin] | 9.6 | 29.0 |  |  |  |  |  | 
7 | 43.0 | C/C1=C2/[N-][C@H]([C@H](CC(N)=O)[C@@]2(C)CCC(=O)NC[C@@H](C)O)[C@]2(C)N=C(/C(C)=C3N=C(/C=C4N=C1[C@@H](CCC(N)=O)C\4(C)C)[C@@H](CCC(N)=O)[C@]\3(C)CC(N)=O)[C@@H](CCC(N)=O)[C@]2(C)CC(N)=O.[Co+3] [Cobinamide] | 15.0 | 50.0 |  |  |  |  |  | 
8 | 519.0 | Cyanocobalamin | 72.0 | 1620.0 |  |  |  |  |  | 

— PMC2745708 (Free radical biology & medicine, 2009)
